Experimental findings from ChEMBL document CHEMBL1926502, “The discovery of UK-369003, a novel PDE5 inhibitor with the potential for oral bioavailability and dose-proportional pharmacokinetics” (Bioorg Med Chem, 2012) are described below.

One series is filed under the species Homo sapiens. Nature of the series: Selectivity ratio of IC50 for PDE6 to IC50 for human PDE5. An outline of the steps: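 PDE5 was prepared from human corpus cavernosum and cone PDE6 from dog retina (anion-exchange fraction). IC50s came from concentration–response curves in a scintillation proximity assay with [3H]/unlabelled cGMP (1:3) at about 1/3 Km, so IC50 = Ki. Buffer was 20 mM Tris-HCl pH 7.4, 5 mM MgCl2, 1 mg/mL BSA; 30–60 min at 30 °C, <30% turnover. Ratio = PDE6 IC50/PDE5 IC50.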

Series [1] has as its target cGMP-specific 3',5'-cyclic phosphodiesterase (Homo sapiens, UniProt O76074). The experiment in a line: Inhibition of human PDE5 isolated from corpus cavernosum after 30 to 60 mins by scintillation counting method.
The next series relates to Caco-2. Nature of the series: Efflux ratio of apparent permeability from apical to basolateral to basolateral to apical side of human Caco2 cells. The class given is ADME, cell-based. The procedure, abridged:
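Caco-2 cell monolayers; flux measured in both directions, and the efflux ratio is taken as apical→basolateral flux divided by basolateral→apical flux.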
For orientation: Passage across Caco-2 layers is used to estimate intestinal permeability.

Series [2] in a line: Apparent permeability from apical to basolateral side of human Caco2 cells at 25 uM. As to conditions: Caco-2. The class given is ADME, cell-based.
Series [3] in a line: Half life in human liver microsomes. Type of series: ADME, Microsome. In general terms: Liver microsomes are vesicles of endoplasmic reticulum, rich in cytochrome P450 enzymes.
Series [4] is described as follows: Lipophilicity, log D of the compound at pH 7.4. The class given is physicochemical. As to conditions: buffer.

Regarding `CCN1CCN(S(=O)(=O)c2cnc(OCCOC)c(-c3nc4c5n(nc4c(=O)[nH]3)CCCC5C)c2)CC1` (single isomer, unassigned; (-)), the Ratio IC50 in the series listed under Homo sapiens came to 490.
Consider `CCc1c2nc(-c3cc(S(=O)(=O)N4CCN(CC)CC4)cnc3OCC(C)C)[nH]c(=O)c2nn1CCCN(C)C`, for which the Ratio IC50 in the series filed under Homo sapiens was 404. Besides, the IC50 in series [1] amounted to 2.44 nM.
For `CCc1c2nc(-c3cc(S(=O)(=O)N4CCN(C)CC4)cnc3OCCOC)[nH]c(=O)c2nn1CC(C)C`, the Ratio IC50 in the series filed under Homo sapiens was found to be 237. Moreover, the Ratio in the series with Caco-2 amounted to 2.2. In series [1], the IC50 turned out to be 2.89 nM. In series [2], the Papp A→B at 25 µM was found to be 19 ×10⁻⁶ cm/s. In series [3], this molecule displayed a half-life of 28 min. Besides, the logD in series [4] is 2.3.
On to `CCc1c2nc(-c3cc(S(=O)(=O)N4CCN(CC)CC4)cnc3OCCOC)[nH]c(=O)c2nn1C(C)C`, for which, in the series listed under Homo sapiens, the Ratio IC50 was 354. In series [1], half-maximal inhibition (IC50) was put at 1.36 nM.
Regarding `CCCCOc1ncc(S(=O)(=O)N2CCN(CC)CC2)cc1-c1nc2c(CC)n(CCN(C)C)nc2c(=O)[nH]1`, in the series filed under Homo sapiens, the Ratio IC50 came to 171. Moreover, the Ratio in the series on Caco-2 turned out to be 7. For the same molecule, in series [1], inhibition was half-maximal at 1 nM (IC50). In series [2], the apical-to-basolateral permeability (Papp A→B) at 25 µM was determined as 2.8 ×10⁻⁶ cm/s. The logD in series [4] amounted to 3.
As for `CCCOc1ncc(S(=O)(=O)N2CCN(CC)CC2)cc1-c1nc2c(CC)n(CCOC)nc2c(=O)[nH]1`, the Ratio IC50 in the series filed under Homo sapiens was found to be 51. This molecule returned an IC50 in series [1] of 0.69 nM.
For the molecule `CCc1c2nc(-c3cc(S(=O)(=O)N4CCN(CC)CC4)cnc3OCCOC)[nH]c(=O)c2nn1CC(C)C`, in the series listed under Homo sapiens, the Ratio IC50 was determined as 331. The Ratio in the series on Caco-2 came out at 2.5. The IC50 in series [1] came to 1.04 nM. Besides, the Papp A→B at 25 µM in series [2] came to 24 ×10⁻⁶ cm/s. In series [3], this molecule displayed a half-life of 11 min. Also, in series [4], the logD worked out at 2.8.
`CCOc1ncc(S(=O)(=O)N2CCN(CC)CC2)cc1-c1nc2c(CC)n(C3CN(C)C3)nc2c(=O)[nH]1`: in the series filed under Homo sapiens, the Ratio IC50 is 52. For the same molecule, the IC50 in series [1] is 8.2 nM.
Consider `CCc1c2nc(-c3cc(S(=O)(=O)N4CCN(CC)CC4)cnc3OCCOC)[nH]c(=O)c2nn1CCN1CCOCC1`, for which the Ratio IC50 in the series filed under Homo sapiens is 210. Also, in the series on Caco-2, the Ratio is recorded as 8. In addition, half-maximal inhibition in series [1] (IC50) required 1.27 nM. Further, the Papp A→B at 25 µM in series [2] was determined as 2.8 ×10⁻⁶ cm/s. The half-life in series [3] is 48 min. The logD in series [4] is 1.1.
In the case of `CCOc1ncc(S(=O)(=O)N2CCN(CC)CC2)cc1-c1nc2c3n(nc2c(=O)[nH]1)CCCC3`, in the series filed under Homo sapiens, the Ratio IC50 turned out to be 70. This molecule came in with an IC50 in series [1] of 10.8 nM.
For `CCN1CCN(S(=O)(=O)c2cnc(OCCOC)c(-c3nc4c5n(nc4c(=O)[nH]3)CCCC5)c2)CC1`, in that order: 392 and 8.5 nM.
`CCN1CCN(S(=O)(=O)c2cnc(OCCOC)c(-c3nc4c5n(nc4c(=O)[nH]3)CCCC5C)c2)CC1` (single isomer, unassigned; (+)) gave an IC50 in series [1] of 2.76 nM.
Regarding `CCCOc1ccc(S(=O)(=O)N2CCN(CC)CC2)cc1-c1nc2c(CC)n(Cc3ccccn3)nc2c(=O)[nH]1`, the Ratio IC50 in the series filed under Homo sapiens stood at 842.
Regarding `CCCCOc1ncc(S(=O)(=O)N2CCN(CC)CC2)cc1-c1nc2c(CC)n(C3CCN(S(C)(=O)=O)CC3)nc2c(=O)[nH]1`, in the series listed under Homo sapiens, the Ratio IC50 was determined as 100. The half-maximal inhibitory concentration (IC50) in series [1] worked out at 0.31 nM.
In the case of `CCc1c2nc(-c3cc(S(=O)(=O)N4CCN(CC)CC4)cnc3OCc3ccccn3)[nH]c(=O)c2nn1CCOC`, the Ratio IC50 in the series filed under Homo sapiens is 309. Further, the IC50 in series [1] was 0.75 nM.
With `CCCn1nc2c(=O)[nH]c(-c3cc(S(=O)(=O)N4CCN(CC)CC4)cnc3OCCOC)nc2c1CC`, the Ratio IC50 in the series filed under Homo sapiens stood at 170. The molecule also yielded an IC50 in series [1] of 1.83 nM.
Turning to `CCCCOc1ncc(S(=O)(=O)N2CCN(CC)CC2)cc1-c1nc2c(CC)n(C3CCN(C)CC3)nc2c(=O)[nH]1`, the Ratio IC50 in the series filed under Homo sapiens stood at 184. Also, in series [1], half-maximal inhibition (IC50) was put at 0.74 nM.
`CCOc1ncc(S(=O)(=O)N2CCN(CC)CC2)cc1-c1nc2c(CC)n(CCN3CCOCC3)nc2c(=O)[nH]1`: the Ratio IC50 in the series listed under Homo sapiens is 184. Further, the Ratio in the series on Caco-2 is on record as 11.2. The molecule also displayed an IC50 in series [1] of 0.86 nM. Besides, in series [2], the Papp A→B at 25 µM came out at 2.5 ×10⁻⁶ cm/s. Besides, the half-life in series [3] worked out at 18 min. The logD in series [4] is 1.6.

By IC50 is commonly meant the concentration needed to halve the response being measured. Higher therefore signals weaker potency. Broadly, the Papp A→B is how fast a substance crosses the layer from the apical side. The half-life is the time in which the quantity being followed falls by half. Usually logD stands for the decadic logarithm of the distribution of all forms, ionised or not, between an organic phase and buffer at a given pH. Higher therefore signals a more lipophilic compound.
